Test [1] deals with T1, Testis-specific serine/threonine-protein kinase 3 (Homo sapiens) (UniProt Q96PN8).
T1 sequence (whole entry): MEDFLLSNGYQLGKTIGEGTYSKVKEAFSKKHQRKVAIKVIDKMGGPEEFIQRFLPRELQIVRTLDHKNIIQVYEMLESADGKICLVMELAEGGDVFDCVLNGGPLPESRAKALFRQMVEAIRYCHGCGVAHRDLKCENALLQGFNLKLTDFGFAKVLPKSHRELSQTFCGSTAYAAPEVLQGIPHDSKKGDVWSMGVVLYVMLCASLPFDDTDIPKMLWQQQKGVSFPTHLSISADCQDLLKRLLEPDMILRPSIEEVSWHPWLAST
Briefly: Inhibition of human recombinant TSSK3 at 40 nM in presence of ATP by radiometric assay relative to control.

Test [2] concerns the target Serine/threonine-protein kinase Nek6 (Homo sapiens) (UniProt Q9HC98). Briefly: Inhibition of human recombinant NEK6 at 40 nM related to control ULK1.
Test [3] has as its target Proto-oncogene tyrosine-protein kinase ROS (Homo sapiens) (UniProt P08922). Briefly: Inhibition of human recombinant ROS at 40 nM related to control ULK1.
The target in test [4] is Serine-protein kinase ATM (Homo sapiens) (UniProt Q13315). The test can be described thus: Inhibition of human recombinant ATM at 500 nM in presence of ATP by radiometric assay relative to control. In a few lines:
(§1)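 Panel of 327 recombinant human kinases, each assayed in vitro by radiometric activity assay in duplicate at a single inhibitor concentration per compound, chosen with reference to its ULK1 inhibition. Activity remaining was expressed as percent of vehicle control, and percent inhibition was calculated as 100 minus percent activity remaining.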

The target in test [5] is Dual specificity protein kinase CLK2 (Homo sapiens) (UniProt P49760). The test can be described thus: Inhibition of human recombinant CLK2 at 500 nM in presence of ATP by radiometric assay relative to control.
Test [6] deals with Insulin-like growth factor 1 receptor (Homo sapiens) (UniProt P08069). The test can be described thus: Inhibition of human recombinant IGF1R at 500 nM in presence of ATP by radiometric assay relative to control.
For test [7], the species on record is Homo sapiens. Briefly: Inhibition of human recombinant KHS1 at 500 nM in presence of ATP by radiometric assay relative to control.
The target in test [8] is T2, Discoidin domain-containing receptor 2 (Homo sapiens) (UniProt Q16832).
T2 sequence (whole entry): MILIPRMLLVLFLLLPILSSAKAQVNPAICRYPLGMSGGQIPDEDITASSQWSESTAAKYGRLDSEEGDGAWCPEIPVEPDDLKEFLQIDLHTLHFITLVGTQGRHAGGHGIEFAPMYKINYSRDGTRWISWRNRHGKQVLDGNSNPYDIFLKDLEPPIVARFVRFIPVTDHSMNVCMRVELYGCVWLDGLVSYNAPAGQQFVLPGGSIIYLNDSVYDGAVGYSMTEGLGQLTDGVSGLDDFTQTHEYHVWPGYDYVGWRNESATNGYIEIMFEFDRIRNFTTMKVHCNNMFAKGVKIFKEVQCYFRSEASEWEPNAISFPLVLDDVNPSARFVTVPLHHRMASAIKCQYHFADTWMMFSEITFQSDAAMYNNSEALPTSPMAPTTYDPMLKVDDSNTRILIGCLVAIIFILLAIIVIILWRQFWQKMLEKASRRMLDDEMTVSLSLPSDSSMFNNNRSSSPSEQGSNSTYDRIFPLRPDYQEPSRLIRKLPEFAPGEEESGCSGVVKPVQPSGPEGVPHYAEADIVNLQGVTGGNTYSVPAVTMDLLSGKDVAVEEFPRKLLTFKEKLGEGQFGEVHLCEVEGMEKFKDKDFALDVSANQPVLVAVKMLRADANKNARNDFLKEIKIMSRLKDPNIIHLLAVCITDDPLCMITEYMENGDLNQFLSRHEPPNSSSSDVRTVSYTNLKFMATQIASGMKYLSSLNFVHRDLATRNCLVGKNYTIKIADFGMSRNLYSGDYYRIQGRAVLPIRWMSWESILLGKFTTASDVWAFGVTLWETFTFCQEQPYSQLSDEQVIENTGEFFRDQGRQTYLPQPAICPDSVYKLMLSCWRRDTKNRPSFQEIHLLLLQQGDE
The test can be described thus: Inhibition of human recombinant DDR2 at 500 nM related to control ULK1.

Test [9] addresses T3, Interleukin-1 receptor-associated kinase 4 (Homo sapiens) (UniProt Q9NWZ3).
T3 sequence (whole entry): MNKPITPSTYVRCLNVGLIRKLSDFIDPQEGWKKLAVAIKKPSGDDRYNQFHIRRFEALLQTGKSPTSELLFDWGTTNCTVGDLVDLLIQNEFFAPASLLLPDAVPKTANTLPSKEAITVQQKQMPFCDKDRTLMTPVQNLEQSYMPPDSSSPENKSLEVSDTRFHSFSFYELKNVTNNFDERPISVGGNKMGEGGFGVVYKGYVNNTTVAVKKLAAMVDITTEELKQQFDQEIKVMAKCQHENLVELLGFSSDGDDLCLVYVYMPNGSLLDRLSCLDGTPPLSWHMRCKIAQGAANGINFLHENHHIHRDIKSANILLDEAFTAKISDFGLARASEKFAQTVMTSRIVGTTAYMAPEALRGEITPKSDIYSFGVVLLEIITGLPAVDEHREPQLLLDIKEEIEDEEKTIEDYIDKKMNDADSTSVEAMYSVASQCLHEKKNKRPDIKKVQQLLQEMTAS
The test can be described thus: Inhibition of human recombinant IRAK4 at 500 nM related to control ULK1.

Test [10] deals with Serine/threonine-protein kinase Nek4 (Homo sapiens) (UniProt P51957). Briefly: Inhibition of human recombinant NEK4 at 500 nM related to control ULK1.
For test [11], the target named is Rhodopsin kinase GRK7 (Homo sapiens) (UniProt Q8WTQ7). Briefly: Inhibition of human recombinant GPRK7 at 500 nM in presence of ATP by radiometric assay relative to control.
Test [12] concerns the target Calcium/calmodulin-dependent protein kinase type II subunit delta (Homo sapiens) (UniProt Q13557). The test can be described thus: Inhibition of human recombinant CaMK2d at 15 nM in presence of ATP by radiometric assay relative to control.
Test [13] concerns the target Epithelial discoidin domain-containing receptor 1 (Homo sapiens) (UniProt Q08345). Briefly: Inhibition of human recombinant DDR1 at 15 nM in presence of ATP by radiometric assay relative to control.
Test [14] has as its target Vascular endothelial growth factor receptor 3 (Homo sapiens) (UniProt P35916). The test can be described thus: Inhibition of human recombinant FLT4 at 15 nM in presence of ATP by radiometric assay relative to control.
For test [15], the target named is Serine/threonine-protein kinase ATR (Homo sapiens) (UniProt Q13535). The test can be described thus: Inhibition of human recombinant ATR at 15 nM related to control ULK1. In a few lines: as §1

Chain of Vascular endothelial growth factor receptor 3 (Homo sapiens) (P35916 whole entry): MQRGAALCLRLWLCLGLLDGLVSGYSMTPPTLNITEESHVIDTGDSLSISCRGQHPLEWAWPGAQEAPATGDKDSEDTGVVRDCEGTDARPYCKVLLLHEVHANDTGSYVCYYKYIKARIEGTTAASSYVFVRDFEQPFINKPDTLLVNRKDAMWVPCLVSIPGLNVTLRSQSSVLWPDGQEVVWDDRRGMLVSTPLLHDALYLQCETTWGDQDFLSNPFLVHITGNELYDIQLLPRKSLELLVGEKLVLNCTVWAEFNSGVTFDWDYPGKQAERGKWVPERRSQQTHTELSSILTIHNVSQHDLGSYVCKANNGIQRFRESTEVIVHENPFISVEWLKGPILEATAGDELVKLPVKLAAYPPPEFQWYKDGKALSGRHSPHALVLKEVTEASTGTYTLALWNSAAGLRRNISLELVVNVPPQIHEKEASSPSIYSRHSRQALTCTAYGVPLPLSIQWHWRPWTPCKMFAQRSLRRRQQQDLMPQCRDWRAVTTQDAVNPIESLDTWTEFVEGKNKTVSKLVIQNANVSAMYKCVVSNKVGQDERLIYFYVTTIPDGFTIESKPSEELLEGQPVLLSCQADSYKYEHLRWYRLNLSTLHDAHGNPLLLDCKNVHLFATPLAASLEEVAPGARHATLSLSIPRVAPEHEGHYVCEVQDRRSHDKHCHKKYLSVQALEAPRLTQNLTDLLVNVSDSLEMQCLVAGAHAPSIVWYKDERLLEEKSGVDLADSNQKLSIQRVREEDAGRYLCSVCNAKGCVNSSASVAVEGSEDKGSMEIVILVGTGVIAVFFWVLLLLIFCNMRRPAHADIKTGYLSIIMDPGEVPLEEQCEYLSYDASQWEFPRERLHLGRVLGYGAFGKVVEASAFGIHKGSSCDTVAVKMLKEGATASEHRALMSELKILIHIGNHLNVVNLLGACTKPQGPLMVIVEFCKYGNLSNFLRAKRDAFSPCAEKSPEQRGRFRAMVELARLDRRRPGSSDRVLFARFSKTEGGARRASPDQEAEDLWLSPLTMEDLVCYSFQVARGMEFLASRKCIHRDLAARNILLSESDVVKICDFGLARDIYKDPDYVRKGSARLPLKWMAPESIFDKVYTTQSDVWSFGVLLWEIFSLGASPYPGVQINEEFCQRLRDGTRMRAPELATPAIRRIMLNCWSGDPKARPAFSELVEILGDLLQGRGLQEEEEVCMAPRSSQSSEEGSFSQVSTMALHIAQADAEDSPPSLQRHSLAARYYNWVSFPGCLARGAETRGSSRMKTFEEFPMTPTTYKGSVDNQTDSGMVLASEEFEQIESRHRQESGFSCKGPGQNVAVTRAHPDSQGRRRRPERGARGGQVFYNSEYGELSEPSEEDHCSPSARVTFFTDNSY
Chain of Proto-oncogene tyrosine-protein kinase ROS (Homo sapiens) (P08922 whole entry): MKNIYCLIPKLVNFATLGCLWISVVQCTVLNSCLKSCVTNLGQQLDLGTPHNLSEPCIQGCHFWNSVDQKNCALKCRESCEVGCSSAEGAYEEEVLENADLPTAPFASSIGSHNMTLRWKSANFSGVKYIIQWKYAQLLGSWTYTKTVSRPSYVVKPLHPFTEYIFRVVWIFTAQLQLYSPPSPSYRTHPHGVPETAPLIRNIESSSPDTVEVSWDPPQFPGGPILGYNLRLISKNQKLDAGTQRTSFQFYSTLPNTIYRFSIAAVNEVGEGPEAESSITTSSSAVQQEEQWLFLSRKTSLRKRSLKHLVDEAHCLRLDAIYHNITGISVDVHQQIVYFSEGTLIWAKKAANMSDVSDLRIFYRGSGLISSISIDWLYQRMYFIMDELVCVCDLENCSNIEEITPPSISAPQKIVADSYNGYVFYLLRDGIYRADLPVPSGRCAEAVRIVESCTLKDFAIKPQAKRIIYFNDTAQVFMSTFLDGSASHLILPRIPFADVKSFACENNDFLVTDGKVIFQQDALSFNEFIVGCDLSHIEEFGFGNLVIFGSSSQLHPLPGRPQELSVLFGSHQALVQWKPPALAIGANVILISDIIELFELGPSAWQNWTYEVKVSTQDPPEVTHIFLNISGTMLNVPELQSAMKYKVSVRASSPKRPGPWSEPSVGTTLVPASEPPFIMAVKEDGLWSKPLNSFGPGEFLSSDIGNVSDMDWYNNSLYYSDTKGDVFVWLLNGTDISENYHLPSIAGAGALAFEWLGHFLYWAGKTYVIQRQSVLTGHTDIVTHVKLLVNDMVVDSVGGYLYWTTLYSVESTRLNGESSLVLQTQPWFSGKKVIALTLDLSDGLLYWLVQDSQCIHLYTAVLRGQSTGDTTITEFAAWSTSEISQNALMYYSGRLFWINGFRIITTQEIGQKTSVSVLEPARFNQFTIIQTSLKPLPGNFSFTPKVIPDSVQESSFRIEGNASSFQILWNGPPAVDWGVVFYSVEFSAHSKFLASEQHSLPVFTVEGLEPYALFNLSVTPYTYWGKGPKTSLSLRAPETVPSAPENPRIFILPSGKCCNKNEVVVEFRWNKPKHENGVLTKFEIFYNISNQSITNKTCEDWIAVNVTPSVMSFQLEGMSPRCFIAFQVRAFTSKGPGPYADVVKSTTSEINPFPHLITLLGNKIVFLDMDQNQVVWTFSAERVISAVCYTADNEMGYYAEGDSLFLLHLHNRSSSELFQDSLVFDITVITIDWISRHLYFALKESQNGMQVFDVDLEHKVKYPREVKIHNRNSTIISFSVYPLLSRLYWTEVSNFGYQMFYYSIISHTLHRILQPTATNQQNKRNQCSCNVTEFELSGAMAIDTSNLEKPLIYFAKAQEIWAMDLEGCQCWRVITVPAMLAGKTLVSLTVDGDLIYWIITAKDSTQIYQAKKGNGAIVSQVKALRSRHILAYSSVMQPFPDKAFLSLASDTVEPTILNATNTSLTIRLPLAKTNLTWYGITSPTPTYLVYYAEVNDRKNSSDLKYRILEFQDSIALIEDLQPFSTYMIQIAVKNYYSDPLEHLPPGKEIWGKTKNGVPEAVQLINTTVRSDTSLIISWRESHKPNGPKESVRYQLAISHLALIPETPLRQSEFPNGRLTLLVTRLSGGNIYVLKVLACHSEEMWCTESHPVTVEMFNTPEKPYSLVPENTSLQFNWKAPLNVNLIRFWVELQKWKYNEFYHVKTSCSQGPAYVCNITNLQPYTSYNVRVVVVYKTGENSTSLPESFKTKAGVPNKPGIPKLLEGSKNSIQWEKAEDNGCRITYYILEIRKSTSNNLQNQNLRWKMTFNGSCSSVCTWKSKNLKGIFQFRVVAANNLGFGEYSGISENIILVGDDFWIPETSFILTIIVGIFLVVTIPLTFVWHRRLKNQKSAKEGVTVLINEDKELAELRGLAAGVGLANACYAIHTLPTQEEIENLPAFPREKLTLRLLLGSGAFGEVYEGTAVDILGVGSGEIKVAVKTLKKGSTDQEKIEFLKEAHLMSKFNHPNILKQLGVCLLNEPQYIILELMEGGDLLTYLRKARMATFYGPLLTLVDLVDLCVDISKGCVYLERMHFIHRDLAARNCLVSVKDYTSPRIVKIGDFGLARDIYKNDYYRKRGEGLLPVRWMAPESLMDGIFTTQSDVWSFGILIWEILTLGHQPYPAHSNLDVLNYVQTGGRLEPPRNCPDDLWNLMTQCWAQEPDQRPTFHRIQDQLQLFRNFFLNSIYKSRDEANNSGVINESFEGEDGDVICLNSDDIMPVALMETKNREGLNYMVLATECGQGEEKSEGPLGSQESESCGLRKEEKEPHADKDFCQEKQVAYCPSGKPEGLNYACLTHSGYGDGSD
Chain of Serine/threonine-protein kinase Nek4 (Homo sapiens) (P51957 whole entry, looked up): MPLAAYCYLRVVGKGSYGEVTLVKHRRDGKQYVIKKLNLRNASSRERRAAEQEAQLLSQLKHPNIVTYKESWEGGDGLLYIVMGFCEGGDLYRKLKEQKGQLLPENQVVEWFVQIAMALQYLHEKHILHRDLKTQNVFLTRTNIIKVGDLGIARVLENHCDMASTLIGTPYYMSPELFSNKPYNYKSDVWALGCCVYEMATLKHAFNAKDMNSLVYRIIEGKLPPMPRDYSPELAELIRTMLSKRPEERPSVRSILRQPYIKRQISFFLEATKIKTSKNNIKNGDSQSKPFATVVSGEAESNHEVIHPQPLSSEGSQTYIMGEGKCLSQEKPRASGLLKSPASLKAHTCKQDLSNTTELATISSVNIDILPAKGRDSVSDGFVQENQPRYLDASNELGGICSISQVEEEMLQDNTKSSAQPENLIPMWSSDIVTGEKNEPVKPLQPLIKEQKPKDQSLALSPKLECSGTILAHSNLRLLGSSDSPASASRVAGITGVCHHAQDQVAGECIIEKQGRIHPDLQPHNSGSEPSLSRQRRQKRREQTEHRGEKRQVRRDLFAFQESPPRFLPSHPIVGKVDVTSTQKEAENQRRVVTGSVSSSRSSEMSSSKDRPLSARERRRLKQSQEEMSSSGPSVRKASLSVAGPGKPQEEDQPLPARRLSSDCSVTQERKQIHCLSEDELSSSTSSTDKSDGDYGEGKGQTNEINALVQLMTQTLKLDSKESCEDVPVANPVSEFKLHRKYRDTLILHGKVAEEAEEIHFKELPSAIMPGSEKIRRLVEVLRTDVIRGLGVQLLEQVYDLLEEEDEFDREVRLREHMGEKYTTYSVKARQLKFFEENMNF
Chain of Serine/threonine-protein kinase Nek6 (Homo sapiens) (Q9HC98 whole entry): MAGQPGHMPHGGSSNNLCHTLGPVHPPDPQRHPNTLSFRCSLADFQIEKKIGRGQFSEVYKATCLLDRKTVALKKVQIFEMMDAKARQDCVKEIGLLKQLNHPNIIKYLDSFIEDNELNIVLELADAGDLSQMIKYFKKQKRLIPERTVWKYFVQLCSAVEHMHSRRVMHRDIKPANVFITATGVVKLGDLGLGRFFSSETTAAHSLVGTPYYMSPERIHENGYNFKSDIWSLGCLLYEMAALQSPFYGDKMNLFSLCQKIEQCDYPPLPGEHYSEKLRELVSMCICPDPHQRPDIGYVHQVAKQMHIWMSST

With `O=C(N[C@@H](C1CC1)C(F)(F)F)c1cc(-c2cnn3cc(-c4ccc(F)cc4)cnc23)cs1`, the inhibition in test [1] is 0%. The fold change (FC) in test [2] and in [3] was 0 throughout.

For `CNC(=O)c1ccccc1Oc1nc(Nc2cc(OC)c(OC)c(OC)c2)ncc1Br`, the inhibition is 2% in test [4]; 7% in test [5]; 3% in test [6]; 11% in [7]; 10% in test [11]. For the same molecule, the fold change (FC) in [8] was found to be 0; in test [9] it was 0.08; in test [10], 0.31.

Take `CC(C)[C@H](NC(=O)c1cc(-c2cnn3cc(-c4ccc(OCCN5CCCCC5)cc4)cnc23)cs1)C(F)(F)F`: the inhibition in test [12] was 20%; in test [13] it was 78%; in test [14], 35%. Also, in [15], the fold change (FC) was 0.05.

By inhibition is commonly meant the percentage by which the read-out fell short of the control.

The record behind these values is ChEMBL document CHEMBL5653631, “A Potent and Selective ULK1 Inhibitor Suppresses Autophagy and Sensitizes Cancer Cells to Nutrient Stress” (iScience, 2018).
